From ChEMBL document CHEMBL1817556, “Substituted lactam and cyclic azahemiacetals modulate Pseudomonas aeruginosa quorum sensing” (Bioorg Med Chem, 2011)

Biological target: 3-(3-hydroxydecanoyloxy)decanoate synthase (Pseudomonas aeruginosa (strain ATCC 15692 / PAO1 / 1C / PRS 101 / LMG12228)) (UniProt Q51559)
Test: Modulation of Pseudomonas aeruginosa lacZ-fused rhlA expressed in Escherichia coli DH5alpha co-expressing Ptac-rhlR at 0.002 mM after 4 hrs by beta-galactosidase assay relative to control
Procedure, shortened: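 E. coli DH5α carrying pECP61.5 (Ptac-rhlR plus PrhlA-lacZ) was grown overnight in LB with ampicillin 100 μg/ml and diluted to OD600 0.150. It was induced with 1 mM IPTG, and 2 μM C4-HSL plus compound or DMSO were added at OD600 1.0. Cultures were shaken 4 h at 37°C and β-galactosidase read in Miller units. Activity is % of solvent control, triplicates, ≥2 biological repeats, paired two-tailed t-test.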

## CCCC(=O)N[C@H]1CCOC1=O
  Activity: 100%
